Source: ChEMBL document CHEMBL1166015, “Design, synthesis, and docking of highly hypolipidemic agents: Schizosaccharomyces pombe as a new model for evaluating alpha-asarone-based HMG-CoA reductase inhibitors” (Bioorg Med Chem, 2010)

Key:
[1] = test system: Mus musculus; test: Hypolipidemic activity in high cholesterol diet fed ICR mouse assessed as reduction of LDL cholesterol level at 50 mg/kg/day, po after 12 hrs of last cholesterol challenge relative to control; parameters: scale not given: the % may be the effect or the level left
[2] = test system: Mus musculus; test: Hypolipidemic activity in ICR mouse assessed as decrease in Tyloxapol-induced triglyceride level at 50 mg/kg, ip administered 1 hr before Tyloxapol challenge and 22, 48 hrs after Tyloxapol challenge measured after 22 hrs relative to control; assay type: functional; parameters: scale not given: the % may be the effect or the level left; conditions: route intraperitoneal
Summary of the method: (§1)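 Male ICR mice (24–27 g), groups of six. Hyperlipidemia induced by ip Tyloxapol (Triton WR 1339) 400 mg/kg in water. Drug given at 5 mL/kg 1 h before and 22 and 48 h after injection; vehicle controls. Blood drawn 22 h post-injection by periorbital bleeding. Serum total cholesterol, HDL-C and triglycerides measured on an automatic analyzer; LDL-C by the Friedewald equation. Values are % of the Tyloxapol group, mean ± SE.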

[3] = test system: Mus musculus; test: Hypolipidemic activity in high cholesterol diet fed ICR mouse assessed as reduction of HDL cholesterol level at 100 mg/kg/day, po after 12 hrs of last cholesterol challenge relative to control; parameters: scale not given: the % may be the effect or the level left
[4] = test system: Mus musculus; test: Hypolipidemic activity in ICR mouse assessed as decrease in Tyloxapol-induced HDL-cholesterol level at 100 mg/kg, ip administered 1 hr before Tyloxapol challenge and 22, 48 hrs after Tyloxapol challenge measured after 22 hrs relative to control; assay type: functional; parameters: scale not given: the % may be the effect or the level left; conditions: route intraperitoneal
Summary of the method: as §1

[5] = test system: Mus musculus; test: Hypolipidemic activity in high cholesterol diet fed ICR mouse assessed as reduction of total cholesterol level at 50 mg/kg, ip after 12 hrs of last cholesterol challenge relative to control; assay type: functional; parameters: scale not given: the % may be the effect or the level left; conditions: route intraperitoneal
Summary of the method: (§2)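 Male ICR mice (24–27 g), six per group, were fed a high-cholesterol diet ad libitum for 6 days (1.0% cholesterol, 0.5% sodium cholate, 5% butter, 30% sucrose, 10% casein, 53.5% chow). Basal-diet mice served as controls. Dosing was 5 mL/kg and solutions were made fresh. Mice were fasted 12 h before sacrifice and bled periorbitally. Serum TC, HDL-C and TG were read on an analyzer, with LDL-C by Friedewald.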

[6] = target: T1, 3-hydroxy-3-methylglutaryl-coenzyme A reductase (Schizosaccharomyces pombe 972h-, UniProt Q10283); test: Inhibition of Schizosaccharomyces pombe HMG-CoA reductase by spectrophotometry; conditions: read-out: IC50
T1 sequence (Q10283 whole entry): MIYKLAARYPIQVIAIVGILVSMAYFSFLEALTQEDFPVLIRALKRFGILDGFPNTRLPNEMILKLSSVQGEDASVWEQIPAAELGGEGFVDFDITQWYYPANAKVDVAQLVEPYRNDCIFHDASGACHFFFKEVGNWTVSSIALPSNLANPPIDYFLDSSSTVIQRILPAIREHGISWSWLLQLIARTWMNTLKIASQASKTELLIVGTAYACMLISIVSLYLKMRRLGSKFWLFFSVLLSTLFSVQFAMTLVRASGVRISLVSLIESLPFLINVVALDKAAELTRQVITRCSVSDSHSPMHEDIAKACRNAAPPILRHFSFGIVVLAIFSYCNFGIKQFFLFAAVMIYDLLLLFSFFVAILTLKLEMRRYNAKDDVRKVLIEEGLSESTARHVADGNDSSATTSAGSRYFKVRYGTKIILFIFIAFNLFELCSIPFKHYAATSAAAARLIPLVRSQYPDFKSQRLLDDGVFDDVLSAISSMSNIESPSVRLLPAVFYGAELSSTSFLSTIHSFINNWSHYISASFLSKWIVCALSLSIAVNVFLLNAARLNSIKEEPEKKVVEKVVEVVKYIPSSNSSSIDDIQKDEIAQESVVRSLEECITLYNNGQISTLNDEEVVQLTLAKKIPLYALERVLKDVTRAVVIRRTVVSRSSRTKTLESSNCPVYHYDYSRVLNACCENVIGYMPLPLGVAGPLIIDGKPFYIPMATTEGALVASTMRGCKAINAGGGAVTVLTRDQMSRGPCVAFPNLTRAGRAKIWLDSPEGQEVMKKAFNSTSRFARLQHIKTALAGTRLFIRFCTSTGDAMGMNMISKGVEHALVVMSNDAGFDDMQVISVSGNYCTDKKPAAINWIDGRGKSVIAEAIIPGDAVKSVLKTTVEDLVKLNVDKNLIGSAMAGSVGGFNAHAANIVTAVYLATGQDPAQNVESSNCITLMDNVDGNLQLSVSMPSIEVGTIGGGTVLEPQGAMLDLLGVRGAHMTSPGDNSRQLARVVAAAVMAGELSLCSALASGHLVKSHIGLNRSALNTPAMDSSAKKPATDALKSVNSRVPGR
Summary of the method: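 Membrane HMGR partially purified from S. pombe 972 h (YPD, 28 °C, 48 h) via centrifugation, Triton X-100 solubilization, 65 °C heat step, ammonium sulfate and calcium phosphate gel. Enzyme activated 37 °C 30 min, pre-incubated with compound (DMSO stocks 1–5 mM) 30 min at 37 °C. Assay: 200 µg enzyme, 0.13 mM HMG-CoA, 50 mM Tris-HCl pH 7.5; started with 0.13 mM NADPH; A340 decrease over 2 min; triplicate; IC50 derived.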

[7] = test system: Mus musculus; test: Hypolipidemic activity in ICR mouse assessed as decrease in Tyloxapol-induced HDL-cholesterol level at 50 mg/kg, ip administered 1 hr before Tyloxapol challenge and 22, 48 hrs after Tyloxapol challenge measured after 22 hrs relative to control; assay type: functional; parameters: scale not given: the % may be the effect or the level left; conditions: route oral, in the assay text read “po administered” for “ip administered”
Summary of the method: as §1

[8] = test system: Mus musculus; test: Hypolipidemic activity in ICR mouse assessed as decrease in Tyloxapol-induced triglyceride level at 100 mg/kg, ip administered 1 hr before Tyloxapol challenge and 22, 48 hrs after Tyloxapol challenge measured after 22 hrs relative to control; assay type: functional; parameters: scale not given: the % may be the effect or the level left; conditions: route intraperitoneal
Summary of the method: as §1

[9] = test system: Mus musculus; test: Hypolipidemic activity in high cholesterol diet fed ICR mouse assessed as reduction of triglyceride level at 50 mg/kg/day, po after 12 hrs of last cholesterol challenge relative to control; parameters: scale not given: the % may be the effect or the level left
[10] = test system: Mus musculus; test: Hypolipidemic activity in high cholesterol diet fed ICR mouse assessed as reduction of HDL cholesterol level at 50 mg/kg/day, po after 12 hrs of last cholesterol challenge relative to control; parameters: scale not given: the % may be the effect or the level left
[11] = test system: Mus musculus; test: Hypolipidemic activity in ICR mouse assessed as decrease in Tyloxapol-induced total cholesterol level at 100 mg/kg, ip administered 1 hr before Tyloxapol challenge and 22, 48 hrs after Tyloxapol challenge measured after 22 hrs relative to control; assay type: functional; parameters: scale not given: the % may be the effect or the level left; conditions: route oral, in the assay text read “po administered” for “ip administered”
Summary of the method: as §1

[12] = test system: Mus musculus; test: Hypolipidemic activity in ICR mouse assessed as decrease in Tyloxapol-induced LDL-cholesterol level at 50 mg/kg, ip administered 1 hr before Tyloxapol challenge and 22, 48 hrs after Tyloxapol challenge measured after 22 hrs relative to control; assay type: functional; parameters: scale not given: the % may be the effect or the level left; conditions: route oral, in the assay text read “po administered” for “ip administered”
Summary of the method: as §1

[13] = test system: Mus musculus; test: Hypolipidemic activity in high cholesterol diet fed ICR mouse assessed as reduction of total cholesterol level at 100 mg/kg/day, ip after 12 hrs of last cholesterol challenge relative to control; assay type: functional; parameters: scale not given: the % may be the effect or the level left; conditions: route intraperitoneal
Summary of the method: as §2

[14] = test system: Mus musculus; test: Hypolipidemic activity in high cholesterol diet fed ICR mouse assessed as reduction of triglyceride level at 100 mg/kg/day, po after 12 hrs of last cholesterol challenge relative to control; parameters: scale not given: the % may be the effect or the level left
[15] = test system: Mus musculus; test: Hypolipidemic activity in high cholesterol diet fed ICR mouse assessed as reduction of LDL cholesterol level at 100 mg/kg/day, po after 12 hrs of last cholesterol challenge relative to control; parameters: scale not given: the % may be the effect or the level left
[16] = test system: Mus musculus; test: Hypolipidemic activity in ICR mouse assessed as decrease in Tyloxapol-induced LDL-cholesterol level at 100 mg/kg, ip administered 1 hr before Tyloxapol challenge and 22, 48 hrs after Tyloxapol challenge measured after 22 hrs relative to control; assay type: functional; parameters: scale not given: the % may be the effect or the level left; conditions: route oral, in the assay text read “po administered” for “ip administered”
Summary of the method: as §1

[17] = test system: Mus musculus; test: Hypolipidemic activity in ICR mouse assessed as decrease in Tyloxapol-induced total cholesterol level at 50 mg/kg, ip administered 1 hr before Tyloxapol challenge and 22, 48 hrs after Tyloxapol challenge measured after 22 hrs relative to control; assay type: functional; parameters: scale not given: the % may be the effect or the level left; conditions: route oral, in the assay text read “po administered” for “ip administered”
Summary of the method: as §1

Structure (SMILES): CCCc1cc(OC)c(OCC(=O)OC)cc1N
- Activity [1]: -41.1%
- Activity [2]: -15.45%
- Activity [3]: -39.58%
- Activity [4]: -26.23%
- Activity [5]: -41.4%
- IC50 [6]: 92.9 µM
- Activity [7]: -11.21%
- Activity [8]: -22.14%
- Activity [9]: -12.22%
- Activity [10]: -36.04%
- Activity [11]: -59.67%
- Activity [12]: -24.22%
- Activity [13]: -49.47%
- Activity [14]: -24.98%
- Activity [15]: -31.54%
- Activity [16]: -37.31%
- Activity [17]: -69.1%
